Measured values: ChEMBL document CHEMBL1148460, “Interaction of cycloSal-pronucleotides with cholinesterases from different origins. A structure-activity relationship” (J Med Chem, 2004)
pEC50, pIC50: −log10 of the molar value.

Assays:
CCRF-CEM = test: Anti-HIV-1 activity tested in human lymphocytic CEM cells; assay type: functional, cell-based
Acetylcholinesterase [1] = biological target: Acetylcholinesterase (Electrophorus electricus, UniProt O42275); test: Inhibitory activity towards Electrophorus electricus acetylcholinesterase
Cholinesterase [2] = biological target: Cholinesterase (Homo sapiens, UniProt P06276); test: Inhibitory activity towards human butyrylcholinesterase
Procedure, shortened: (§1)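 Modified Rappaport assay following acetylcholine chloride hydrolysis to acetic acid, with m-nitrophenol indicator in phosphate buffer at pH 7.8 and NaCl. The compound is added in DMSO, and the reaction is started with serum (human, mouse or calf). A420 is read at 25 °C at 0 and 5 min. Final inhibitor is 0.1, 0.5, 1, 5, 10, 30 and 50 µM. IC50 is interpolated from ΔE plots in the pseudolinear region.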

Acetylcholinesterase [3] = biological target: T1, Acetylcholinesterase (Bos taurus, UniProt P23795); test: Inhibitory activity towards beef erythrocytes acetylcholinesterase
T1 sequence (P23795 whole entry): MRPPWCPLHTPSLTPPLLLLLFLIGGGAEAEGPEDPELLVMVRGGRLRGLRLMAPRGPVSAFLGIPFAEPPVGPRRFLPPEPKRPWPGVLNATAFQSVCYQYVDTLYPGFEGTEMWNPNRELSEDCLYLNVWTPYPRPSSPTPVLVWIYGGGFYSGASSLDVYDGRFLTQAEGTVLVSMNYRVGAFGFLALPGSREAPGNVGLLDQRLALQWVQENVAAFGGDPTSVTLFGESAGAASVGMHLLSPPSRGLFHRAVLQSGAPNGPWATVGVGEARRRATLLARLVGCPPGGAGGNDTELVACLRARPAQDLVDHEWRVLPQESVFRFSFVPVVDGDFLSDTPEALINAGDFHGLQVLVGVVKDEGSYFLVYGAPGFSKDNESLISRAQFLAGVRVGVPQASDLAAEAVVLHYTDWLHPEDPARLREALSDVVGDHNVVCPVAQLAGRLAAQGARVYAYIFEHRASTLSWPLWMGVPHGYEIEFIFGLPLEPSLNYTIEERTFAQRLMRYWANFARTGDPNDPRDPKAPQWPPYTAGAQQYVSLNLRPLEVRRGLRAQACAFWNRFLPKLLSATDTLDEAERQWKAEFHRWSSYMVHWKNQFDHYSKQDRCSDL

Acetylcholinesterase [4] = biological target: T1, Acetylcholinesterase; test: Inhibitory activity towards calf serum acetylcholinesterase; procedure, shortened: as §1
Cholinesterase [5] = biological target: Cholinesterase (Mus musculus, UniProt Q03311); test: Inhibitory activity towards mouse butyrylcholinesterase; procedure, shortened: as §1
L1210 = test: Antitumor activity tested in L1210 cells; assay type: functional, cell-based; conditions: Mus musculus

Chain of Cholinesterase (Homo sapiens, UniProt P06276) (P06276 whole entry): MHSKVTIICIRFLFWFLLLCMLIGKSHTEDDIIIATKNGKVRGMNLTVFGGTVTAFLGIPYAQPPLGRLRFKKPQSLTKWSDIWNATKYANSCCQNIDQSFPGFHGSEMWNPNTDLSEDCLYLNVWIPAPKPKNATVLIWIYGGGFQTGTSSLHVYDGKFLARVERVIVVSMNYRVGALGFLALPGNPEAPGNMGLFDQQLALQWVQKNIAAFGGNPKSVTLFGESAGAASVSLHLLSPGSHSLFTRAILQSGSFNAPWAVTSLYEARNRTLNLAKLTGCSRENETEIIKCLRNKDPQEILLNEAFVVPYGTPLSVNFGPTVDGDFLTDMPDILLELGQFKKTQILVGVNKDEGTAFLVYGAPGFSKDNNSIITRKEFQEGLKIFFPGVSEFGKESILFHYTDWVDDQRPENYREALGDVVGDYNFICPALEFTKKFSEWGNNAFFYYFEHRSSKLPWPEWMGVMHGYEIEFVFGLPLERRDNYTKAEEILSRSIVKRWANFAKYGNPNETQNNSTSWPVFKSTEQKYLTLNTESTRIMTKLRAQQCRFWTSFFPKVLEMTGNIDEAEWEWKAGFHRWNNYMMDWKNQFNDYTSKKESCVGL
Chain of Cholinesterase (Mus musculus, UniProt Q03311) (Q03311 whole entry): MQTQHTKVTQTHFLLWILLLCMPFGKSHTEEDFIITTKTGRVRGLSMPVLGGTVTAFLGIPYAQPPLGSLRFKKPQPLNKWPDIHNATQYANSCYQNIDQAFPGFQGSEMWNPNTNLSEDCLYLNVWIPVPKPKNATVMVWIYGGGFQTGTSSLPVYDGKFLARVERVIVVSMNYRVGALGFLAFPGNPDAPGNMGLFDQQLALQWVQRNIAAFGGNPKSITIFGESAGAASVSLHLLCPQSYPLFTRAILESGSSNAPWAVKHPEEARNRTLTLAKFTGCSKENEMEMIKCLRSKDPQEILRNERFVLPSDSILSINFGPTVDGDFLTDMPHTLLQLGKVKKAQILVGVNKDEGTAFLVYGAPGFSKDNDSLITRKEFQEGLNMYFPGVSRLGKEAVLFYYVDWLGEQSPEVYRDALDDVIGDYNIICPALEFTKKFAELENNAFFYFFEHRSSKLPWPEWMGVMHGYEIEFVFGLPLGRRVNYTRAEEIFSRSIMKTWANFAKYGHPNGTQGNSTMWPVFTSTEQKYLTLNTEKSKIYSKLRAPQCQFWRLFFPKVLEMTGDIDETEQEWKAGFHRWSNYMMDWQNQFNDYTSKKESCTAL
Chain of Acetylcholinesterase (Electrophorus electricus, UniProt O42275) (O42275 whole entry): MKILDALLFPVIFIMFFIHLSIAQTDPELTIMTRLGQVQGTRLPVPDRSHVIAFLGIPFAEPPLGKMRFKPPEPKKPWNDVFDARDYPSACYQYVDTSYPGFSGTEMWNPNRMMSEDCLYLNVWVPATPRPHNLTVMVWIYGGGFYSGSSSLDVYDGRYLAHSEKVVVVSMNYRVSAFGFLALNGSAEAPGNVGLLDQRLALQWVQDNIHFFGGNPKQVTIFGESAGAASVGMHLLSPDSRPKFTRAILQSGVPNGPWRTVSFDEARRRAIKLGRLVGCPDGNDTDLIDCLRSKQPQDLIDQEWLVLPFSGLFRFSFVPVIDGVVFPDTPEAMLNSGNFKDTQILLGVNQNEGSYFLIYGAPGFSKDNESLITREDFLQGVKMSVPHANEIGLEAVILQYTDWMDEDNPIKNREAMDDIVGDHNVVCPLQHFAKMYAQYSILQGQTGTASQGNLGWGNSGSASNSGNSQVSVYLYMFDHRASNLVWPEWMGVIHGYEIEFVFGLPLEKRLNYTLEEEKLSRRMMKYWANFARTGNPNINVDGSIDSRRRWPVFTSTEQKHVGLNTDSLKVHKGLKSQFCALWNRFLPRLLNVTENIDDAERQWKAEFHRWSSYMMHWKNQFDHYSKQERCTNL

Structure (SMILES)	pEC50 (CCRF-CEM)	pIC50 (Acetylcholinesterase [1])	pIC50 (Cholinesterase [2])	pIC50 (Acetylcholinesterase [3])	pIC50 (Acetylcholinesterase [4])	pIC50 (Cholinesterase [5])	pEC50 (L1210)
CCC(C)c1ccc2c(c1)COP(=O)(OCC1C=CC(n3cc(C)c(=O)[nH]c3=O)O1)O2 (centres undefined)	5.72	< 4.30	5.48	–	–	–	–
Cc1cccc2c1OP(=O)(OC[C@H]1O[C@@H](N3C=NC4C(=O)N=C(N)N=C43)C[C@@H]1O)OC2 (some centres undefined)	–	< 4.30	< 4.30	–	–	–	–
Cc1cccc2c1OP(=O)(OCC1C=CC(n3cnc4c(N)ncnc43)O1)OC2 (centres undefined)	7.19	< 4.30	5.92	< 4.30	< 4.30	4.98	–
Cc1cn(C2C=CC(COP3(=O)Oc4ccccc4C(C(Cl)(Cl)Cl)O3)O2)c(=O)[nH]c1=O (centres undefined)	6.72	< 4.30	4.57	–	–	–	–
Cc1cn(C2C=C[C@@H](CO[P@]3(=O)OCc4cccc(C(C)(C)C)c4O3)O2)c(=O)[nH]c1=O (single isomer, unassigned)	6.22	< 4.30	5.59	–	–	–	–
CCOC(=O)CC1OP(=O)(OCC2C=CC(n3cc(C)c(=O)[nH]c3=O)O2)Oc2cccc(Cl)c21 (centres undefined)	6.85	< 4.30	< 4.30	–	–	–	–
Cc1cn(C2C=CC(COP3(=O)OCc4cc5ccccc5cc4O3)O2)c(=O)[nH]c1=O (centres undefined)	6.39	< 4.30	6.39	–	–	–	–
COc1ccc2c(c1)CO[P@](=O)(OC[C@@H]1C=C[C@H](n3cc(C)c(=O)[nH]c3=O)O1)O2	7.37	< 4.30	< 4.30	–	–	–	–
Cc1cccc2c1OP(=O)(OC[C@H]1C=CC(n3cnc4c(NC5CC5)nc(N)nc43)C1)OC2 (single isomer, unassigned)	6.15	< 4.30	5.89	–	–	–	–
O=C1NC(=O)N([C@H]2C[C@H](O)[C@@H](COP3(=O)OCc4cccc(-c5ccccc5)c4O3)O2)C[C@H]1/C=C/Br (some centres undefined)	–	< 4.30	< 4.30	–	–	–	–
Cc1cccc2c1OP(=O)(OC[C@@H]1C[C@H](F)[C@H](n3cnc4c(N)ncnc43)O1)OC2 (some centres undefined)	–	< 4.30	5.30	< 4.30	< 4.30	< 4.30	–
Cc1cccc2c1O[P@](=O)(OC[C@@H]1C=CC(n3cc(C)c(=O)[nH]c3=O)O1)OC2 (single isomer, unassigned)	6.38	< 4.30	6.62	< 4.30	< 4.30	≤ 5.30	–
Cc1cn(C2C=CC(COP3(=O)OCc4cccc(-c5ccccc5)c4O3)O2)c(=O)[nH]c1=O (centres undefined)	6.89	< 4.30	6.46	–	–	–	–
Cc1cn(C2C=CC(COP3(=O)OCc4cccc(CCC(=O)O)c4O3)O2)c(=O)[nH]c1=O (centres undefined)	6.72	< 4.30	< 4.30	–	–	–	–
Cc1cn(C2C=CC(COP3(=O)OCc4ccc5ccccc5c4O3)O2)c(=O)[nH]c1=O (centres undefined)	6.85	< 4.30	6.60	–	–	–	–
COC(=O)CCc1cccc2c1OP(=O)(OCC1C=CC(n3cc(C)c(=O)[nH]c3=O)O1)OC2 (centres undefined)	6.80	< 4.30	5.57	–	–	–	–
Cc1cn(C2C=CC(COP3(=O)OCc4cc(CCC(=O)OC(C)(C)C)ccc4O3)O2)c(=O)[nH]c1=O (centres undefined)	6.74	< 4.30	5.36	–	–	–	–
Cc1cn(C2C=CC(COP3(=O)OCc4c(ccc5ccccc45)O3)O2)c(=O)[nH]c1=O (centres undefined)	7.05	< 4.30	5.41	–	–	–	–
Cc1cccc2c1O[P@@](=O)(OC[C@H](CO)OCn1cnc3c(O)nc(N)nc31)OC2	–	< 4.30	4.64	–	–	–	–
Cc1cn(C2C=CC(COP3(=O)OCc4cc(-c5ccccc5)ccc4O3)O2)c(=O)[nH]c1=O (centres undefined)	6.40	< 4.30	5.36	–	–	–	–
Cc1cccc2c1OP(=O)(OCC1CCC(n3cnc4c(N)ncnc43)O1)OC2 (centres undefined)	7.33	< 4.30	6.04	< 4.30	< 4.30	5.63	–
Cc1cn(C2C=CC(COP3(=O)OCc4c(Cl)cccc4O3)O2)c(=O)[nH]c1=O (centres undefined)	7.05	< 4.30	6.24	–	–	–	–
Cc1cccc2c1OP(=O)(OCC1OC(n3cc(C)c(=O)[nH]c3=O)CC1N=[N+]=[N-])OC2 (centres undefined)	8.22	< 4.30	4.40	< 4.30	< 4.30	< 4.30	–
Cc1cccc2c1OP(=O)(OC[C@H]1O[C@@H](n3cc(C)c(=O)[nH]c3=O)C[C@@H]1O)OC2 (some centres undefined)	–	< 4.30	4.44	–	–	–	–
Cc1cccc2c1OP(=O)(OCC1C=CC(n3cnc4c(O)nc(N)nc43)C1)OC2 (centres undefined)	6.33	< 4.30	5.60	–	–	–	–

Structure (SMILES)	pEC50 (CCRF-CEM)	pIC50 (Acetylcholinesterase [1])	pIC50 (Cholinesterase [2])	pIC50 (Acetylcholinesterase [3])	pIC50 (Acetylcholinesterase [4])	pIC50 (Cholinesterase [5])	pEC50 (L1210)
COC(=O)CCc1ccc2c(c1)COP(=O)(OCC1C=CC(n3cc(C)c(=O)[nH]c3=O)O1)O2 (centres undefined)	6.62	< 4.30	5.06	–	–	–	–
Cc1cn(C2C=CC(COP3(=O)OCc4cc(CCC(=O)OCc5ccccc5)ccc4O3)O2)c(=O)[nH]c1=O (centres undefined)	7.10	< 4.30	4.66	–	–	–	–
Cc1cccc2c1OP(=O)(OC[C@@H]1C=C[C@H](n3cc(C)c(=O)[nH]c3=O)O1)OC2 (some centres undefined)	–	< 4.30	5.92	–	–	–	–
Cc1cc(C)c2c(c1)COP(=O)(OCC1C=CC(n3cc(C)c(=O)[nH]c3=O)O1)O2 (centres undefined)	–	< 4.30	4.34	–	–	–	–
Cc1ccc2c(c1)COP(=O)(OC[C@@H]1C=C[C@H](n3cc(C)c(=O)[nH]c3=O)O1)O2 (some centres undefined)	–	< 4.30	5.34	–	–	–	–
Cc1cn(C2C=CC(COP3(=O)OCc4cc(C(C)(C)C)ccc4O3)O2)c(=O)[nH]c1=O (centres undefined)	6.85	< 4.30	5.25	–	–	–	–
Cc1cn(C2C=CC(COP3(=O)OCc4cc(CCC(=O)O)ccc4O3)O2)c(=O)[nH]c1=O (centres undefined)	6.85	< 4.30	< 4.30	–	–	–	–
Cc1cn(C2C=CC(COP3(=O)Oc4ccccc4C(C(Cl)Cl)O3)O2)c(=O)[nH]c1=O (centres undefined)	6.80	< 4.30	4.59	–	–	–	–
Cc1cccc2c1OP(=O)(OC[C@@H]1C[C@@H](F)[C@H](n3cnc4c(N)ncnc43)O1)OC2 (some centres undefined)	–	< 4.30	5.96	–	–	–	–
CCCCC1OP(=O)(OCC2C=CC(n3cc(C)c(=O)[nH]c3=O)O2)Oc2cccc(Cl)c21 (centres undefined)	6.72	< 4.30	4.89	–	–	–	–
Cc1cccc2c1OP(=O)(OCC1CC(O)C(n3cnc4c(N)ncnc43)O1)OC2 (centres undefined)	–	< 4.30	4.55	–	–	–	–
Cc1cn(C2C=CC(COP3(=O)Oc4cccc(Cl)c4C(C)O3)O2)c(=O)[nH]c1=O (centres undefined)	6.72	< 4.30	5.74	–	–	–	–
COc1ccc2c(c1)CO[P@@](=O)(OC[C@@H]1C=CC(n3cc(C)c(=O)[nH]c3=O)O1)O2 (single isomer, unassigned)	6.30	< 4.30	5.74	–	–	–	–
Cc1cn([C@H]2C=C[C@@H](COP3(=O)OCc4cccc(C(C)(C)C)c4O3)O2)c(=O)[nH]c1=O (some centres undefined)	6.74	< 4.30	5.38	–	–	–	–
Cc1cccc2c1OP(=O)(OCC1OC(n3cc(C)c(=O)[nH]c3=O)CC1=O)OC2 (centres undefined)	–	< 4.30	< 4.30	–	–	–	–
O=C1NC(=O)N([C@H]2C[C@H](O)[C@@H](CO[P@]3(=O)OCc4cccc(-c5ccccc5)c4O3)O2)CC1/C=C/Br (some centres undefined)	–	< 4.30	5.43	–	–	–	–
Cc1cn([C@H]2C=C[C@@H](CO[P@@]3(=O)OCc4cccc(C(C)(C)C)c4O3)O2)c(=O)[nH]c1=O	6.89	< 4.30	< 4.30	–	–	–	–
Cc1cccc2c1O[P@@](=O)(OC[C@H]1O[C@@H](n3cc(F)c(=O)[nH]c3=O)C[C@@H]1O)OC2	–	< 4.30	–	–	–	–	7.40
Cc1cn(C2C=CC(COP3(=O)OCc4cc(C(C)(C)C)cc(C(C)(C)C)c4O3)O2)c(=O)[nH]c1=O (centres undefined)	5.96	< 4.30	< 4.30	–	–	–	–
Cc1cn([C@H]2C=C[C@@H](COP3(=O)OCc4ccccc4O3)O2)c(=O)[nH]c1=O (some centres undefined)	–	< 4.30	6.11	–	–	–	–
Cc1cccc2c1OP(=O)(OCC1CCC(n3cc(C)c(=O)[nH]c3=O)O1)OC2 (centres undefined)	5.37	< 4.30	6.00	–	–	–	–
Cc1cn(C2C=CC(COP3(=O)OCc4cccc(CCC(=O)OCc5ccccc5)c4O3)O2)c(=O)[nH]c1=O (centres undefined)	6.82	< 4.30	5.55	–	–	–	–
Cc1cn(C2C=CC(COP3(=O)Oc4ccccc4C(CCl)O3)O2)c(=O)[nH]c1=O (centres undefined)	6.72	< 4.30	5.41	–	–	–	–
Cc1cccc2c1O[P@@](=O)(OC[C@@H]1C=C[C@H](n3cc(C)c(=O)[nH]c3=O)O1)OC2	7.10	< 4.30	< 4.30	< 4.30	< 4.30	< 4.30	–
CCC(C)c1cccc2c1OP(=O)(OCC1C=CC(n3cc(C)c(=O)[nH]c3=O)O1)OC2 (centres undefined)	7.10	< 4.30	5.70	–	–	–	–
